IC50, Activity and T/C data for six compounds are collected here from ChEMBL document CHEMBL1148068, “Bistramides A, B, C, D, and K: a new class of bioactive cyclic polyethers from Lissoclinum bistratum” (J Nat Prod, 1994).

What is called IC50 is the concentration at which inhibition is half-maximal. Read a low IC50 as greater potency in that assay. As a reminder, the T/C is the ratio of treated to control.

Converted amounts (≈) assume the structure as drawn. The source made the active and inactive calls. The calls are words filed in the database; no cut-off is given here. A value given as a limit tells only on which side of the number the result lay.

Assay [1] has as its system KB. The assay can be described thus: Cytotoxicity against human KB cells after 72 hrs by MTT assay. In kind it is functional, cell-based. In outline: (§1)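 Cells were seeded in microtiter plates at 0.1 × 10^3 cells/ml. Growth was estimated at 72 h by MTT conversion to formazan. Values are means of 3 experiments.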
Assay [2] has as its system P388. The assay can be described thus: Cytotoxicity against mouse P388 cells after 72 hrs by MTT assay. It is filed as functional, cell-based. The conditions noted are these: P388, 72 h. In outline: as §1
For orientation: Tetrazolium assays rely on reduction of a dye to a coloured formazan, in cell work by metabolically active cells.

Assay [3] relates to P388. The assay can be described thus: Cytotoxicity against mouse doxorubicin resistant P388 cells after 72 hrs by MTT assay. Particulars: P388, 72 h. In kind it is functional, cell-based. In outline:
as §1

In assay [4] the test system is B16. Nature of the assay: Cytotoxicity against mouse B16 cells after 72 hrs by MTT assay. In kind it is functional, cell-based. Particulars: B16, 72 h. In outline: as §1
Assay [5] deals with HT-29. Nature of the assay: Cytotoxicity against human HT-29 cells after 72 hrs by MTT assay. In kind it is functional, cell-based. Particulars: HT-29, 72 h. In outline: as §1
Assay [6] in a line: Cytotoxicity against human NSCLC-N6 cells after 72 hrs by MTT assay. In kind it is functional, cell-based. Particulars: NSCLC-N6, 72 h. In outline: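 Cells originated from a nude-mouse graft and were cultured in RPMI 1640 with 5% fetal calf serum, penicillin, streptomycin and 2 mM glutamine. They were seeded in microtiter plates at 0.1 × 10^3 cells/ml. Growth was read by MTT-to-formazan conversion at 72 h. Values are means of 3 experiments.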

Assay [7] is described as follows: Cell cycle arrest in human NSCLC-N6 cells assessed as reduction in accumulation at S phase by flow cytometry. In kind it is functional, cell-based. The gist of the method:
(§2)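 NSCLC-N6 cells were grown in RPMI 1640 with 5% FCS, penicillin, streptomycin and 2 mM glutamine. 0.8 × 10^3 cells were cultured in flasks with or without compound for 48 h. Medium was removed and cells stained in situ with Vindelov solution. DNA content of 2000 nuclei was measured by flow cytometry to give DNA histograms.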
For orientation: Flow cytometry measures light scatter and fluorescence of single cells or particles in a stream.

Assay [8] can be described thus: Cell cycle arrest in human NSCLC-N6 cells assessed as increase in accumulation at G2M phase by flow cytometry. It is filed as functional, cell-based. The gist of the method:
as §2

The subject of assay [9] is NSCLC-N6. The assay can be described thus: Induction of polyploidy in human NSCLC-N6 cells assessed as 4N chromosome levels at 1 ug/ml by DNA cytogram. It is filed as functional, cell-based. The gist of the method: as §2
Assay [10] relates to P388. The assay can be described thus: Antitumor activity against mouse P388 cells xenografted mouse at 0.4 mg/kg, ip administered as 3 doses. It is filed as functional. The conditions noted are these: route intraperitoneal.
A short description of assay [11]: Antitumor activity against human NSCLC-N6 cells xenografted mouse at 20 mg/kg, iv administered as 4 doses measured after 30 days. In kind it is functional. In outline:
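Nude mice carried sc NSCLC-N6 xenografts, serially passaged as mechanically dispersed tumour (about 1 g in 4.8 ml saline, 0.2 ml per mouse). Six mice per group were treated once tumours reached 50–200 mm3. Each received 20 mg/kg iv on days 1, 5, 9 and 11 (4 doses), in physiological saline with 2% DMSO.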
In general terms: Xenograft models place foreign cells or tissue in a host animal.

The nature of assay [12]: Cell cycle arrest in human NSCLC-N6 cells assessed as accumulation at G1 phase by flow cytometry. It is filed as functional, cell-based. In outline:
as §2

Assay [13] is described as follows: Antitumor activity against human NSCLC-N6 cells xenografted mouse at 10 mg/kg/day, ip administered for 16 days measured after 30 days. In kind it is functional. The conditions noted are these: route intraperitoneal. The gist of the method:
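NSCLC-N6 tumour maintained by serial sc transplant in nude mice: 0.2 ml of a suspension from about 1 g of mechanically dispersed excised tumour in 4.8 ml sterile saline. Groups of six mice were treated once tumours reached 50–200 mm3. Dosing was 10 mg/kg ip daily on days 1–16, in physiological saline with 2% DMSO.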

As to `C/C=C/C(=O)C[C@H]1CC[C@H](C)[C@H](CC(=O)NC[C@H](O)[C@H](C)C(=O)NCCC[C@H]2O[C@@]3(CCC[C@H](CC[C@H](C)/C=C(\C)[C@H](C)O)O3)CC[C@@H]2C)O1` [BISTRAMIDE A], the IC50 in [1] came to 0.53 µg/mL (≈ 0.752 µM); in assay [2] it was 0.2 µg/mL (≈ 0.284 µM); in assay [3] it was 0.05 µg/mL (≈ 0.0709 µM); in assay [4] it was 0.1 µg/mL (≈ 0.142 µM); in assay [5] it was 0.32 µg/mL (≈ 0.454 µM); in assay [6] it was 0.03 µg/mL (≈ 0.0426 µM). In addition, the result in assay [7], in assay [8] and in [9] was Active. For the same compound, the T/C in assay [10] is given as 118%.

For the compound `CCCC(=O)CC1CCC(C)C(CC(=O)NCC(O)C(C)C(=O)NCCCC2OC3(CCCC(CCC(C)/C=C(\C)C(C)O)O3)CCC2C)O1` (stereo unspecified) [BISTRAMIDE B], the IC50 in assay [1] stood at 2.1 µg/mL (≈ 2.97 µM); in [2], 0.2 µg/mL (≈ 0.283 µM); in assay [3], 1.16 µg/mL (≈ 1.64 µM); in assay [4], 1.2 µg/mL (≈ 1.7 µM); in assay [5] it was 0.71 µg/mL (≈ 1 µM); in [6], 0.32 µg/mL (≈ 0.453 µM). Besides, in assay [7], the outcome was Active.

Turning to `C/C=C/C(=O)C[C@H]1CC[C@H](C)[C@H](CC(=O)NC[C@H](O)[C@H](C)C(=O)NCCC[C@H]2O[C@@]3(CCC[C@@H](CC[C@H](C)/C=C(\C)C(C)=O)O3)CC[C@@H]2C)O1` [BISTRAMIDE C], the IC50 was determined as 0.65 µg/mL (≈ 0.925 µM) in assay [1]; 0.02 µg/mL (≈ 0.0285 µM) in assay [2]; 0.05 µg/mL (≈ 0.0711 µM) in assay [3]; 0.06 µg/mL (≈ 0.0854 µM) in [4]; 0.5 µg/mL (≈ 0.711 µM) in assay [5]; 0.05 µg/mL (≈ 0.0711 µM) in assay [6]. Further, in [7], the outcome was Active.

As to `C/C=C/[C@H](O)CC1CCC(C)C(CC(=O)NCC(O)C(C)C(=O)NCCCC2OC3(CCCC(CCC(C)/C=C(\C)C(C)O)O3)CCC2C)O1` (stereo partly specified) [BISTRAMIDE D], the IC50 in assay [1] is 10 µg/mL (≈ 14.1 µM); in assay [2], 0.36 µg/mL (≈ 0.509 µM); in assay [3], 5.82 µg/mL (≈ 8.23 µM); in assay [4], 0.1 µg/mL (≈ 0.141 µM); in assay [5] it was 2.76 µg/mL (≈ 3.9 µM); in [6], 3.43 µg/mL (≈ 4.85 µM). In addition, the outcome in assay [7] was Active. Besides, in assay [11], the T/C came to 53%.

With `C/C=C/C(O)C/C=C/CC(C)C(O)CC(=O)NCC(O)C(C)C(=O)NCCCC1OC2(CCCC(CCC(C)/C=C(\C)C(C)O)O2)CCC1C` (stereo unspecified) [BISTRAMIDE K], the IC50 in assay [1] is > 10 µg/mL; in assay [2] it was 0.57 µg/mL (≈ 0.806 µM); in [3], > 10 µg/mL; in [4], 1.9 µg/mL (≈ 2.69 µM); in assay [5] it was 5.6 µg/mL (≈ 7.92 µM); in [6], 3.23 µg/mL (≈ 4.57 µM). In addition, the outcome in assay [12] was Active. In [13], this compound came in with a T/C of 49%.

For `Sc1ncnc2nc[nH]c12` [MERCAPTOPURINE ANHYDROUS], the IC50 in [1] was 0.55 µg/mL (≈ 3.61 µM); in assay [2], 0.7 µg/mL (≈ 4.6 µM); in assay [3], 0.26 µg/mL (≈ 1.71 µM); in assay [4], 0.8 µg/mL (≈ 5.26 µM); in assay [5], 0.87 µg/mL (≈ 5.72 µM); in assay [6], 0.79 µg/mL (≈ 5.19 µM).
